# High-throughput results (PubChem BioAssay)
# The list is not random: actives were taken first. Their share in the collection is about 4.3%.
# CAL PDZ FP-1: blocks peptide binding to human CAL PDZ domain | Q9HD26 | purified CAL PDZ, TMR-peptide fluorescence polarization, 1 h | inhibition, % at 20 µM | hit rate 0.02% among 330,000;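 active = highest replicate inhibition of at least 40%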
#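 Control set: unlabelled peptide and DMSO controls / Material: purified CerCALP PDZ construct / Timing: 1 h incubation at room temperature before polarization reading / Doses: 20 µM, one dose / Detection: fluorescence polarization (mP)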
# Rtt109 HAT inh: inhibitors of Candida albicans Rtt109/Vps75 histone acetyltransferase | hit rate 0.16% among 330,000 | purified Rtt109/Vps75, ThioGlo CoA-SH fluorescence, 4 h | inhibition, % at 34.9 µM | AID 540336;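 active = inhibition of at least 50% in every replicate; inconclusive = best replicate reaches 50% inhibition but some replicates fall short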
# Target sequence (Q5AAJ8 whole entry, looked up): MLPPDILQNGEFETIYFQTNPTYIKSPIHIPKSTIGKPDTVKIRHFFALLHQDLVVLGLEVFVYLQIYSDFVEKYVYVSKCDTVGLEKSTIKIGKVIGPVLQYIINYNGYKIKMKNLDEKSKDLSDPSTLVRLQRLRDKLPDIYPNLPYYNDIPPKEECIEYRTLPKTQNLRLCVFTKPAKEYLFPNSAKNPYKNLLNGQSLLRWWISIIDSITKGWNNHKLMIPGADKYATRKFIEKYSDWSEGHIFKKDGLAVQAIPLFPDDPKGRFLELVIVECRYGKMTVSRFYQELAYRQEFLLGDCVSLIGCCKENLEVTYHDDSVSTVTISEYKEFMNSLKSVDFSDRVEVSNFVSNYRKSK
# DYRK1A inh: inhibitors of rat Dyrk1A kinase; Q63470; ADP-Glo luminescence, NFATc1 peptide; inhibition, % at 12.5 µM; hit rate 0.43% among 310,000; in the data active = inhibition above about 50%
# CAL PDZ FP-2: blocks peptide binding to the human CAL PDZ domain; Q9HD26; AID 602252; purified CAL PDZ, TMR-peptide fluorescence polarization, 1 h; hit rate 0.92% among 300,000; inhibition, % at 24.9 µM;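 active = mean inhibition of at least 30% with at least half of replicates also reaching 30%; inconclusive = no clear call, values can overlap the other calls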
# ALR inh: inhibitors of human sulfhydryl oxidase ALR | P55789 | purified ALR, DTT oxidation, H2O2 HRP-luminol luminescence | inhibition, % (test concentration not listed) | hit rate 3.8% among 290,000;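 active = mean replicate inhibition above about 79%, with every replicate also reaching it, limit read from the data; inconclusive = only one of the two criteria met; inactive = mean below limit and not every replicate reaching it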
# Target sequence (P55789 whole entry, looked up): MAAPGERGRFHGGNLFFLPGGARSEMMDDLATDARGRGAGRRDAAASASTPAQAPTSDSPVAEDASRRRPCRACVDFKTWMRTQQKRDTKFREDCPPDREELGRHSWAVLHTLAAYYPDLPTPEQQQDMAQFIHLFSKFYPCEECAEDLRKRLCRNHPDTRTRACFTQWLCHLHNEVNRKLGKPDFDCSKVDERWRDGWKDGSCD
# Numbers stand for hits; i = inactive; ? = inconclusive; nt = not tested or not shown.
SMILES,CAL PDZ FP-1,Rtt109 HAT inh,DYRK1A inh,CAL PDZ FP-2,ALR inh
Cc1ccc(-n2c(SCC(=O)Nc3ccc4c5c(cccc35)CC4)nc(O)c(C)c2=O)cc1,i,i,i,i,98.5
Cc1ccccc1OCC(=O)NNC(=S)NC(=O)c1ccco1,i,i,i,nt,97.8
COc1ccc(-n2c(SCC(=O)N3CCCCC3)nc(O)cc2=O)cc1,i,i,i,i,i
COc1ccccc1CN(C)S(=O)(=O)c1cccs1,i,i,i,64,i
CCc1ccc(CN(C)C(=O)C2CCC(=O)N(Cc3ccccn3)C2)cc1 (stereo not drawn),i,i,nt,i,i
O=c1[nH]c2c(c(=O)[nH]1)CCC2,i,i,i,i,i
CCc1nc2ccc(C(=O)N(C)CC(=O)Nc3cccc(F)c3)cc2nc1CC,i,i,i,i,i
c1ccc2c(CSc3ncnc4nc[nH]c34)cccc2c1,i,nt,i,i,98
COc1cccc(CNC(=O)Nc2cccs2)c1,i,i,i,i,99
Cc1ccn2c(NC3CCCCC3)c(C(C)C)nc2c1,i,i,i,i,99
Clc1ccc(N/N=C/c2cccnc2)cc1,i,i,i,i,99
COc1ccc(CNC(=O)C[C@H]2C[C@H](C(=O)N3CCOCC3)[C@@]3(CCC4CCCC4)c4[nH]c5cc(CCC(=O)N(C)C)ccc5c4CCN3C2=O)cc1OC,i,i,i,51,nt
CC(C)n1c(=S)[nH]c2scc(-c3cccs3)c2c1=O,i,i,i,i,90
CCN(CC)c1ccc(NC(=O)COC(=O)c2cccs2)cc1,i,i,i,i,98
COc1cccc(/C=N/c2oc(-c3ccccc3)cc2C#N)c1O,i,i,i,nt,85.8
Cn1c(/C=C/c2cccc([N+](=O)[O-])c2)c([N+](=O)[O-])c(=O)n(C)c1=O,i,i,i,i,98
CCCNC(=O)c1ccc(C)c(NC(=O)C2=C(C)OCCS2)c1,i,i,i,i,i
Cc1ccc(N2CCN(S(=O)(=O)N3CCOCC3)CC2)cc1C,i,i,i,i,i
Cc1c(NC(=O)CSc2ccccc2C(=O)Nc2cccnc2)c(=O)n(-c2ccccc2)n1C,i,i,i,83,i
O=C(C[C@H]1C/C=C\CC[C@H](Cc2ccc(F)cc2)C(=O)O[C@H](c2ccccc2)CNC1=O)N[C@H](CO)Cc1ccccc1,i,i,nt,i,i
O=c1[nH]ncc2c3ccccc3n(Cc3ccccc3)c12,i,i,i,i,i
Cc1ccc(-c2ccc(=O)n(CC(=O)N3CCN(c4cccc(C)c4)C(C)C3)n2)cc1 (stereo not drawn),i,i,i,i,i
CCN(CC(=O)N1CCCC1)S(=O)(=O)c1ccc2ccccc2c1,i,i,i,i,nt
COCCCn1c(-c2ccc(Cl)cc2)n[nH]c1=S,i,i,i,i,95
Cc1cccc(C(=O)Nc2ccc(C(=O)/C=C/c3ccncc3)cc2)c1,43.0,i,i,i,i
SMILES,CAL PDZ FP-1,Rtt109 HAT inh,DYRK1A inh,CAL PDZ FP-2,ALR inh
COc1cc2oc3ccccc3c(=O)c2cc1OC,i,i,i,i,i
Cn1cccc2[nH]c(=O)nc1-2,i,i,i,i,i
O=C1CCC(=O)N1CCc1c[nH]c2ccccc12,i,i,i,i,i
CCc1cc(C(=O)c2ccc(OC)cc2)c(NC(=O)COCC(=O)O)s1,nt,i,i,i,nt
CCC(=O)OCCNc1cc(Sc2nccn2C)c2nonc2c1[N+](=O)[O-],i,i,i,i,97.1
CCOc1ccc(N/C(=C(/C(Cl)=C(Cl)Cl)[N+](=O)[O-])n2cncn2)cc1,nt,nt,nt,nt,i
CN(C)c1ccc(C(=O)NC2(N3CCC3=O)CCCC2)cc1,i,i,i,nt,100
CCc1ccccc1OCC(=O)Nc1ccc(F)c(S(=O)(=O)N2CCOCC2)c1,i,nt,i,31,nt
N#Cc1c(N)n[nH]c1-c1cc2c([nH]1)CCCC2,i,nt,i,i,98
COc1ccc(N2CCN(S(=O)(=O)CCNC(=O)c3cccs3)CC2)cc1,i,i,i,i,i
Cc1ccc(N2C(=O)CCC2=O)c(C)c1,i,i,i,i,i
Cc1nc([N+](=O)[O-])cn1CC(=O)Nc1ccc([N+](=O)[O-])cc1,i,i,nt,i,i
C=CCn1c(SCC(=O)O)nc2sc(CC)cc2c1=O,i,i,i,nt,i
CCCC[n+]1c(C)sc2cc(OC)ccc21,i,185,i,nt,nt
Cc1ccc(N=Nc2c(C)[nH]n(C(N)=S)c2=O)cc1C,i,i,i,i,i
O=C(CCC(=O)N1CCN(c2ccccn2)CC1)Nc1nnc(C(F)(F)F)s1,i,i,nt,i,i
CC1Sc2ccc(C(=O)Nc3ccc(S(=O)(=O)N(C)C)cc3)cc2NC1=O (stereo not drawn),i,i,i,i,98
CCCCCC(=O)Nc1cccc(C2=NOC3(C2)C[C@H](C(N)=O)N(C(=O)c2ccccc2C(=O)c2ccccc2)C3)c1 (stereo partly drawn),i,i,nt,i,nt
O=C1CN2NC(=S)N(c3ccccc3)C2=CN1c1ccc(Cl)cc1,i,i,i,114.7,i
Cc1ccc(S(=O)(=O)CCC(=O)c2ccc(O)cc2O)cc1,i,i,i,i,97.7
CN(CC(=O)Nc1ccc(F)cc1)C(=O)CSc1ncccn1,i,i,i,i,i
CC1(C)N([O-])C2=C(CCCC2)[N+]1=O,nt,i,i,i,nt
C=CCNC(=O)c1onc(CSc2cccc(OCC)c2)c1C(=O)O,i,i,i,i,94
CC(C)(C)c1ccc(Oc2ccc(NC(=O)CCCC(=O)O)cn2)cc1,i,i,i,i,90.6
COc1cc2c(cc1OC)CN(C(=S)Nc1ccccc1Cl)CC2,nt,i,i,68,nt
COc1cccc(-c2nc(CS(=O)CC(=O)NC3CCCCC3)c(C)o2)c1 (stereo not drawn),i,i,i,nt,99
O=C(CCN1CCCCCC1)c1ccccc1,i,i,i,i,91
N#Cc1sc(NCc2ccccc2)nc1Cl,i,i,i,i,i
